The values that follow come from ChEMBL document CHEMBL1137155, “Identification of [(naphthalene-1-carbonyl)-amino]-acetic acid derivatives as nonnucleoside inhibitors of HCV NS5B RNA dependent RNA polymerase” (Bioorg Med Chem Lett, 2004).

Structures are written as SMILES.

The target in experiment [1] is RNA-directed RNA polymerase (Hepacivirus hominis, UniProt O39930). The experiment can be described thus: Inhibitory concentration against HCV NS5B RNA dependent RNA polymerase. The method, boiled down: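 Enzyme: recombinant C-terminally truncated NS5B from genotype 1b, BK strain. Inhibitor was pre-incubated with the enzyme for 15 min. An RNA template, NTPs and [α-32P]GTP were then added, and the reaction ran for 2 h at room temperature. Product RNA was collected by filtration, and incorporated radioactivity was measured by scintillation counting.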

In another experiment the target is DNA polymerase beta (Homo sapiens, UniProt P06746). The experiment can be described thus: Inhibitory concentration against human beta polymerase.

RNA-directed RNA polymerase, sequence (O39930 whole entry, the tested form may be a part): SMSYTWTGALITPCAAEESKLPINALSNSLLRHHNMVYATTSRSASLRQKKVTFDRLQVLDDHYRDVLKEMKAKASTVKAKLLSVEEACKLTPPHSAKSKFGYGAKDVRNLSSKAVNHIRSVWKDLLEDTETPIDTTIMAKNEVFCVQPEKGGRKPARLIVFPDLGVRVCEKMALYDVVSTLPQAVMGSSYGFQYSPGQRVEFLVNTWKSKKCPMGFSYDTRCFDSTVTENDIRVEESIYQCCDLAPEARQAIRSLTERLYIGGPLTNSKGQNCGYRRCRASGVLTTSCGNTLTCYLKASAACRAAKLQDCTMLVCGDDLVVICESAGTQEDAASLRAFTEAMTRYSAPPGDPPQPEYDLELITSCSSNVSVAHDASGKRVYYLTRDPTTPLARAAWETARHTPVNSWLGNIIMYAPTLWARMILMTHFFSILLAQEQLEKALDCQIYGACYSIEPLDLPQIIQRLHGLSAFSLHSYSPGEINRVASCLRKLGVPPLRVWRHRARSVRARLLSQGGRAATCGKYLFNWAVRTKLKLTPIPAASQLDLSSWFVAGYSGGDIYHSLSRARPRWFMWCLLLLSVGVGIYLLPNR

What is called IC50 is the concentration that gives 50% inhibition. Low values mean higher potency, high ones lower potency. In the case of `COc1ccc2c(C(=O)NC(CCC(=O)O)C(=O)O)c(Br)ccc2c1C(F)(F)F` (stereo unspecified), 120 nM corresponded to half-maximal inhibition in experiment [1] (IC50).
The same measure, in the same setting: under `COC(=O)N(CCC(=O)O)C(=O)c1c(Br)ccc2c(C(F)(F)F)c(OC)ccc12` stands above 10000 nM.
Same read-out and setting: under `COc1ccc2c(C(=O)N(CC(=O)O)CC(=O)O)cccc2c1C(F)(F)F` stands 900 nM; under `COc1ccc2c(C(=O)N(C)CC(=O)O)c(Cl)ccc2c1C(F)(F)F`, 5100 nM.
On the same count and under the same terms, under `COc1ccc2c(C(=O)NC(CC(=O)O)C(=O)O)c(Br)ccc2c1C(F)(F)F` (stereo unspecified) stands 910 nM.
Regarding `C=CCOC(=O)N(CC(=O)O)C(=O)c1c(Br)ccc2c(C(F)(F)F)c(OC)ccc12`, inhibition in experiment [1] was half-maximal at 3300 nM (IC50).
The same measure, in the same setting: under `COC(=O)N(CC(=O)O)C(=O)c1cccc2c(C(F)(F)F)c(OC)ccc12` stands above 26000 nM; under `COc1ccc2c(C(=O)N(C)CC(=O)O)c(Br)ccc2c1C(F)(F)F`, 2000 nM; under `COc1ccc2c(C(=O)NC(CC(=O)O)C(=O)O)cccc2c1C(F)(F)F` (stereo unspecified), 1300 nM.
The same measure, in the same setting: the same measure for `COc1ccc2c(C(=O)NC(CCC(=O)O)C(=O)O)c(F)ccc2c1C(F)(F)F` (stereo unspecified): 1400 nM; for `COc1ccc2c(C(=O)NC(CC(=O)O)C(=O)O)cccc2c1Br` (stereo unspecified): 1200 nM.
On the same count and under the same terms, under `CCCOC(=O)N(CC(=O)O)C(=O)c1c(Br)ccc2c(C(F)(F)F)c(OC)ccc12` stands 4900 nM; under `COC(=O)N(CC(=O)O)C(=O)c1c(F)ccc2c(C(F)(F)F)c(OC)ccc12`, 15200 nM.
Regarding `COC(=O)N(CC(=O)O)C(=O)c1c(-c2ccc(Cl)cc2)ccc2c(C(F)(F)F)c(OC)ccc12`, the half-maximal inhibitory concentration (IC50) in experiment [1] was above 20000 nM.
Still for that read-out and setting: under `COc1ccc2c(C(=O)NC(CC(=O)O)C(=O)O)c(F)ccc2c1C(F)(F)F` (stereo unspecified) stands 2100 nM; under `COc1ccc2c(C(=O)N(CC(=O)O)C(=O)OCC(C)(C)C)c(Br)ccc2c1C(F)(F)F`, 6400 nM; under `COc1ccc2c(C(=O)NC(CCC(=O)O)C(=O)O)cccc2c1Br` (stereo unspecified), 590 nM.
Same read-out and setting: the same measure for `CCOC(=O)N(CC(=O)O)C(=O)c1c(Br)ccc2c(C(F)(F)F)c(OC)ccc12`: 3100 nM.
In turn, `COC(=O)N(CC(=O)O)C(=O)c1c(Br)ccc2c(C(F)(F)F)c(OC)ccc12` gave an IC50 in experiment [1] of 1400 nM. Against the preceding compound, the IC50 is about 2.2-fold lower.
For `COc1ccc2c(C(=O)N(CC(=O)O)C(=O)OCC(C)C)c(Br)ccc2c1C(F)(F)F`, in experiment [1], 7700 nM corresponded to half-maximal inhibition (IC50).
Same read-out and setting: under `COC(=O)N(CC(=O)O)C(=O)c1c(OC)ccc2c(C(F)(F)F)c(OC)ccc12` stands 11300 nM.
In experiment [1], `C#CCOC(=O)N(CC(=O)O)C(=O)c1c(Br)ccc2c(C(F)(F)F)c(OC)ccc12` came in with an IC50 of 2900 nM.
The same measure, in the same setting: under `COc1ccc2c(C(=O)NC(CCC(=O)O)C(=O)O)cccc2c1C(F)(F)F` (stereo unspecified) stands 490 nM.
`COC(=O)N(CC(=O)O)C(=O)c1c(Cl)ccc2c(C(F)(F)F)c(OC)ccc12`: the figures for the IC50 (against DNA polymerase beta; in experiment [1]) were above 100000 nM and 5000 nM, respectively.
For the compound `COc1ccc2ccccc2c1C(=O)NC(CC(=O)O)C(=O)O` (stereo unspecified), the IC50 in experiment [1] is above 10000 nM.
